Laboratory results as given in ChEMBL document CHEMBL1135574, “Carbocyclic dinucleoside polyphosphonates: interaction with HIV reverse transcriptase and antiviral activity” (J Med Chem, 2002).

Key:
[1] = target: Human immunodeficiency virus type 1 reverse transcriptase (Human immunodeficiency virus 1, UniProt Q72547); assay: Inhibition of DNA synthesis by HIV reverse transcriptase
[2] = system: MT4; assay: The concentration required to cause a 50% inhibition of HIV reproduction was determined in MT-4 cell culture for free forms; type: functional; settings: Homo sapiens, read-out: ID50 (the source's name)
Summary of the method: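 HIV-1 strain GKV-4046 in MT-4 cells (2×10^6/mL, viability >90%), MOI 0.2–0.5; cells in RPMI-1640 with 10% FBS, 37 °C, 5% CO2. Infected cells grown 3 days with free compound at 0.001–100 μg/mL, triplicate per dose. p24 antigen measured by immunoassay; ID50 = concentration halving HIV reproduction; two independent experiments averaged.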

[3] = system: MT4; assay: The concentration required to cause a 50% inhibition of cell proliferation was determined in MT-4 cell culture.; type: functional; settings: Homo sapiens, read-out: CD50 (the source's name)
Summary of the method: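 Uninfected MT-4 cells grown 3 days with compound at 0.001–100 μg/mL, triplicate per dose. Cell concentration and viability read by trypan blue exclusion; CD50 = concentration halving cell proliferation. Values averaged from two independent experiments.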

[4] = Half life period in phosphate buffer (pH 7.5) was determined at 37 degrees Centigrade; type: ADME
Summary of the method: (§1)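 Compounds held at 37 °C in human blood serum or in phosphate buffer, pH 7.5. For serum samples, precipitated proteins were spun off after thawing. Remaining material was analysed by RP-18 HPLC with a 0–25% linear gradient of 70% ethanol in 0.05 M triethylammonium bicarbonate (pH 7.5–8.0) over 25 min. Total loaded taken as 100%. Half-lives were averaged from at least three experiments.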

[5] = Half life period in human blood serum was determined at 37 degrees Centigrade; type: ADME, Plasma; summary of the method: as §1
[6] = system: MT4; assay: The concentration required to cause a 50% inhibition of HIV reproduction was determined in MT-4 cell culture for liposome-entrapped forms.; type: functional; settings: Homo sapiens, read-out: ID50 (the source's name)
Summary of the method: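 HIV-1 GKV-4046 in MT-4 cells, MOI 0.2–0.5, 3-day culture, p24 immunoassay read-out. Compounds given in phosphatidylcholine liposomes: dry lipid film hydrated with compound in PBS pH 7.0 (1:124 drug/lipid, 1 mM compound), extruded down to 0.1 μm pores (mean 0.16 μm); 40–50% entrapment. ID50 from two independent experiments.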

Nc1nc2c(ncn2C2C=CC(OCP(=O)(O)OP(=O)(O)C(Br)(Br)P(=O)(O)O)C2)c(=O)[nH]1 (stereo unspecified)
IC50 [1]: > 200 µM

Nc1ncnc2c1ncn2C1C=CC(OCP(=O)(O)OP(=O)(O)C(Br)(Br)P(=O)(O)OP(=O)(O)COC2C=CC(n3cnc4c(N)ncnc43)C2)C1 (stereo unspecified)
IC50 [1]: > 200 µM
IC50 [2]: 5.4 µM
CC50 [3]: > 110 µM

Nc1nc2c(ncn2[C@H]2C[C@H](O)[C@@H](COP(=O)(O)OP(=O)(O)OP(=O)(O)O)O2)c(=O)[nH]1 [DEOXYGUANOSINE TRIPHOSPHATE]
half-life [4]: > 24 h
half-life [5]: 0.3 h

Nc1nc(O)c2ncn(C3C=CC(OCP(=O)(O)OP(=O)(O)C(F)(F)P(=O)(O)OP(=O)(O)COC4C=CC(n5cnc6c(O)nc(N)nc65)C4)C3)c2n1 (stereo unspecified)
half-life [4]: 15 h
IC50 [1]: 15 µM
half-life [5]: 3 h
IC50 [2]: 60 µM
CC50 [3]: 84 µM

Nc1ncnc2c1ncn2C1C=CC(OCP(=O)(O)OP(=O)(O)OP(=O)(O)COC2C=CC(n3cnc4c(N)ncnc43)C2)C1 (stereo unspecified)
IC50 [1]: 10 µM
IC50 [2]: 6.6 µM
CC50 [3]: 146 µM

Nc1ncnc2c1ncn2C1C=CC(OCP(=O)(O)OP(=O)(O)C(F)(F)P(=O)(O)OP(=O)(O)COC2C=CC(n3cnc4c(N)ncnc43)C2)C1 (stereo unspecified)
IC50 [1]: 20 µM

Nc1nc2c(ncn2C2C=CC(OCP(=O)(O)OP(=O)(O)C(Br)(Br)P(=O)(O)OP(=O)(O)COC3C=CC(n4cnc5c(=O)[nH]c(N)nc54)C3)C2)c(=O)[nH]1 (stereo unspecified)
IC50 [1]: > 250 µM

Nc1ncnc2c1ncn2C1C=CC(OCP(=O)(O)OP(=O)(O)C(Br)(Br)P(=O)(O)O)C1 (stereo unspecified)
IC50 [1]: > 1000 µM
IC50 [2]: 80 µM
CC50 [3]: > 160 µM

Nc1nc2c(ncn2C2C=CC(OCP(=O)(O)OP(=O)(O)OP(=O)(O)O)C2)c(=O)[nH]1 (stereo unspecified)
IC50 [6]: < 1 µM
IC50 [1]: 0.3 µM
IC50 [2]: 7.2 µM
CC50 [3]: 20.5 µM

Nc1ncnc2c1ncn2C1C=CC(OCP(=O)(O)OP(=O)(O)C(F)(F)P(=O)(O)O)C1 (stereo unspecified)
IC50 [1]: 25 µM

Nc1ncnc2c1ncn2C1C=CC(OCP(=O)(O)OP(=O)(O)OP(=O)(O)OP(=O)(O)COC2C=CC(n3cnc4c(N)ncnc43)C2)C1 (stereo unspecified)
IC50 [6]: 1.2 µM
IC50 [1]: 2 µM
IC50 [2]: 2 µM
CC50 [3]: 131 µM

Cc1cn([C@H]2C[C@H](N=[N+]=[N-])[C@@H](CO)O2)c(=O)[nH]c1=O [ZIDOVUDINE]
IC50 [2]: 0.004 µM
CC50 [3]: 140 µM

Nc1nc2c(ncn2C2C=CC(OCP(=O)(O)OP(=O)(O)OP(=O)(O)COC3C=CC(n4cnc5c(=O)[nH]c(N)nc54)C3)C2)c(=O)[nH]1 (stereo unspecified)
IC50 [1]: 8 µM
IC50 [2]: 9 µM
CC50 [3]: 56 µM

Cc1cn([C@H]2C=C[C@@H](CO)O2)c(=O)[nH]c1=O [STAVUDINE]
IC50 [2]: 0.24 µM
CC50 [3]: 314 µM

Nc1ncnc2c1ncn2C1C=CC(OCP(=O)(O)OP(=O)(O)OP(=O)(O)O)C1 (stereo unspecified)
IC50 [1]: 0.2 µM
IC50 [2]: > 10 µM
CC50 [3]: 212 µM

Nc1nc(O)c2ncn(C3C=CC(OCP(=O)(O)O)C3)c2n1 (stereo unspecified)
IC50 [2]: 201 µM
CC50 [3]: > 320 µM

Nc1nc2c(ncn2C2C=CC(OCP(=O)(O)OP(=O)(O)C(F)(F)P(=O)(O)O)C2)c(=O)[nH]1 (stereo unspecified)
half-life [4]: > 24 h
IC50 [1]: 25 µM
half-life [5]: 7 h
IC50 [2]: > 200 µM
CC50 [3]: 144 µM

Nc1nc2c(ncn2C2C=CC(OCP(=O)(O)OP(=O)(O)OP(=O)(O)OP(=O)(O)COC3C=CC(n4cnc5c(=O)[nH]c(N)nc54)C3)C2)c(=O)[nH]1 (stereo unspecified)
half-life [4]: 12 h
IC50 [6]: 0.5 µM
IC50 [1]: 0.7 µM
half-life [5]: 3 h
IC50 [2]: > 12 µM
CC50 [3]: > 12 µM
